Laboratory results taken from ChEMBL document CHEMBL1158537, “Antibacterial activities of aminoglycoside antibiotics-derived cationic amphiphiles. Polyol-modified neomycin B-, kanamycin A-, amikacin-, and neamine-based amphiphiles with potent broad spectrum antibacterial activity” (2010).

Assays:
Staphylococcus aureus [1] = assay: Antibacterial activity against Staphylococcus aureus ATCC 29213 after 24 hrs by macrobroth dilution method; type: functional; conditions: ATCC 29213, 24 h
Procedure, shortened: (§1)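 Reference strains from the American Type Culture Collection were tested by broth macrodilution following CLSI methodology. The read-out was the minimum inhibitory concentration, reported in μg/mL. The same method was used for the Gram-positive and Gram-negative organisms.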

Staphylococcus aureus [2] = assay: Antibacterial activity against methicillin-resistant Staphylococcus aureus ATCC 33592 after 24 hrs by macrobroth dilution method; type: functional; conditions: ATCC 33592, 24 h; procedure, shortened: as §1
[3] = tested on: Staphylococcus epidermidis; assay: Antibacterial activity against Staphylococcus epidermidis […] after 24 hrs by macrobroth dilution method; type: functional
Procedure, shortened: (§2)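 Broth macrodilution was run following CLSI methodology against ATCC reference strains and clinical isolates from the Canadian Intensive Care Unit (CAN-ICU) study, with Gram-positive and Gram-negative organisms tested. The value is the minimum inhibitory concentration, reported in μg/mL.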

[4] = tested on: Staphylococcus epidermidis; assay: Antibacterial activity against methicillin-resistant Staphylococcus epidermidis ATCC 14990 after 24 hrs by macrobroth dilution method; type: functional; conditions: ATCC 14990, 24 h
Streptococcus pneumoniae = assay: Antibacterial activity against Streptococcus pneumoniae ATCC 49619 after 24 hrs by macrobroth dilution method; type: functional; conditions: ATCC 49619, 24 h; procedure, shortened: as §2
Escherichia coli [5] = assay: Antibacterial activity against gentamicin-resistant Escherichia coli ATCC 6174 after 24 hrs by macrobroth dilution method; type: functional; conditions: ATCC 6174, 24 h; procedure, shortened: as §1
Escherichia coli [6] = assay: Antibacterial activity against Escherichia coli ATCC 25922 after 24 hrs by macrobroth dilution method; type: functional; conditions: ATCC 25922, 24 h; procedure, shortened: as §1
Escherichia coli [7] = assay: Antibacterial activity against Escherichia coli CAN-ICU 63074 after 24 hrs by macrobroth dilution method; type: functional; conditions: CAN-ICU 63074, 24 h; procedure, shortened: as §2
Pseudomonas aeruginosa [8] = assay: Antibacterial activity against Pseudomonas aeruginosa ATCC 27853 after 24 hrs by macrobroth dilution method; type: functional; conditions: ATCC 27853, 24 h; procedure, shortened: as §2
Pseudomonas aeruginosa [9] = assay: Antibacterial activity against Pseudomonas aeruginosa CAN-ICU 62308 after 24 hrs by macrobroth dilution method; type: functional; conditions: CAN-ICU 62308, 24 h; procedure, shortened: as §2
[10] = tested on: Stenotrophomonas maltophilia; assay: Antibacterial activity against Stenotrophomonas maltophilia CAN-ICU 62585 after 24 hrs by macrobroth dilution method; type: functional; conditions: CAN-ICU 62585, 24 h; procedure, shortened: as §2
Acinetobacter baumannii = assay: Antibacterial activity against Acinetobacter baumannii CAN-ICU 63169 after 24 hrs by macrobroth dilution method; type: functional; conditions: CAN-ICU 63169, 24 h; procedure, shortened: as §2
Klebsiella pneumoniae = assay: Antibacterial activity against Klebsiella pneumoniae ATCC 13883 after 24 hrs by macrobroth dilution method; conditions: ATCC 13883, 24 h

Compound | MIC (Staphylococcus aureus [1]) [µg/mL] | MIC (Staphylococcus aureus [2]) [µg/mL] | MIC [3] [µg/mL] | MIC [4] [µg/mL] | MIC (Streptococcus pneumoniae) [µg/mL] | MIC (Escherichia coli [5]) [µg/mL] | MIC (Escherichia coli [6]) [µg/mL] | MIC (Escherichia coli [7]) [µg/mL] | MIC (Pseudomonas aeruginosa [8]) [µg/mL] | MIC (Pseudomonas aeruginosa [9]) [µg/mL] | MIC [10] [µg/mL] | MIC (Acinetobacter baumannii) [µg/mL] | MIC (Klebsiella pneumoniae) [µg/mL]
NC[C@@H]1O[C@H](O[C@H]2[C@@H](OC(=O)Nc3ccc(Cl)cc3)[C@H](O[C@@H]3[C@@H](OC(=O)Nc4ccc(Cl)cc4)[C@H](N)C[C@H](N)[C@H]3O[C@H]3O[C@H](CN)[C@@H](OC(=O)Nc4ccc(Cl)cc4)[C@H](OC(=O)Nc4ccc(Cl)cc4)[C@H]3N)O[C@@H]2COC(=O)Nc2ccc(Cl)cc2)[C@H](N)[C@@H](OC(=O)Nc2ccc(Cl)cc2)[C@@H]1OC(=O)Nc1ccc(Cl)cc1.O=C(O)C(F)(F)F | 64 | 64 | 16 | 32 | 128 | > 256 | > 256 | 256 | > 256 | 256 | 128 | > 256 | 256
NC[C@H]1OC(O[C@H]2[C@H](OCc3ccc(Cl)cc3)[C@@H](O[C@H]3O[C@H](COCc4ccc(Cl)cc4)[C@@H](OCc4ccc(Cl)cc4)[C@H](N)[C@H]3OCc3ccc(Cl)cc3)[C@H](N)C[C@@H]2N)[C@H](OCc2ccc(Cl)cc2)[C@@H](OCc2ccc(Cl)cc2)[C@@H]1OCc1ccc(Cl)cc1.O=C(O)C(F)(F)F (stereo partly drawn) | 32 | 32 | 32 | 16 | 64 | 128 | 128 | 64 | > 128 | > 128 | > 128 | > 128 | > 128
NC[C@H]1O[C@H](O[C@H]2[C@H](OC(=O)Nc3ccccc3)[C@@H](O[C@H]3O[C@H](COC(=O)Nc4ccccc4)[C@@H](OC(=O)Nc4ccccc4)[C@H](N)[C@H]3OC(=O)Nc3ccccc3)[C@H](N)C[C@@H]2N)[C@H](OC(=O)Nc2ccccc2)[C@@H](OC(=O)Nc2ccccc2)[C@@H]1OC(=O)Nc1ccccc1.O=C(O)C(F)(F)F | 32 | 32 | 4 | 8 | 64 | > 256 | > 256 | > 256 | > 256 | > 256 | > 256 | > 256 | > 256
NCC[C@H](OC(=O)Nc1ccccc1)C(=O)N[C@@H]1C[C@H](N)[C@@H](C[C@H]2O[C@H](CN)[C@@H](OC(=O)Nc3ccccc3)[C@H](OC(=O)Nc3ccccc3)[C@H]2OC(=O)Nc2ccccc2)[C@H](OC(=O)Nc2ccccc2)[C@H]1O[C@H]1O[C@H](COC(=O)Nc2ccccc2)[C@@H](OC(=O)Nc2ccccc2)[C@H](N)[C@H]1OC(=O)Cc1ccccc1.O=C(O)C(F)(F)F | 8 | 16 | 2 | 2 | 32 | 256 | 256 | 256 | > 256 | 256 | 128 | 256 | 256
NC[C@@H]1O[C@H](O[C@H]2[C@@H](OCc3ccccc3)[C@H](O[C@@H]3[C@@H](OCc4ccccc4)[C@H](N)C[C@H](N)[C@H]3O[C@H]3O[C@H](CN)[C@@H](OCc4ccccc4)[C@H](OCc4ccccc4)[C@H]3N)O[C@@H]2COCc2ccccc2)[C@H](N)[C@@H](OCc2ccccc2)[C@@H]1OCc1ccccc1.O=C(O)C(F)(F)F | 4 | 4 | 2 | 2 | 16 | 16 | 8 | 4 | 32 | 64 | 8 | 16 | 8
NC[C@@H]1O[C@H](O[C@H]2[C@@H](OCc3ccc(Cl)cc3)[C@H](O[C@@H]3[C@@H](OCc4ccc(Cl)cc4)[C@H](N)C[C@H](N)[C@H]3O[C@H]3O[C@H](CN)[C@@H](OCc4ccc(Cl)cc4)[C@H](OCc4ccc(Cl)cc4)[C@H]3N)O[C@@H]2COCc2ccc(Cl)cc2)[C@H](N)[C@@H](OCc2ccc(Cl)cc2)[C@@H]1OCc1ccc(Cl)cc1.O=C(O)C(F)(F)F | 64 | 64 | 32 | 64 | 128 | > 128 | 128 | 64 | > 128 | > 128 | > 128 | > 128 | 128
COC[C@H]1O[C@@H](O[C@@H]2[C@@H](OC)[C@H](N)C[C@H](N)[C@H]2O[C@H]2O[C@H](CN)[C@@H](OC)[C@H](OC)[C@H]2N)[C@H](OC)[C@@H]1O[C@H]1O[C@@H](CN)[C@@H](OC)[C@H](OC)[C@H]1N.O=C(O)C(F)(F)F | > 256 | > 256 | 256 | > 256 | > 256 | > 256 | > 256 | > 256 | > 256 | > 256 | > 256 | > 256 | > 256
NC[C@H]1O[C@H](O[C@H]2[C@H](OC(=O)Nc3ccccc3)[C@@H](OC(=O)Nc3ccccc3)[C@H](N)C[C@@H]2N)[C@H](N)[C@@H](OC(=O)Nc2ccccc2)[C@@H]1OC(=O)Nc1ccccc1.O=C(O)C(F)(F)F | 16 | 16 | 8 | 8 | > 256 | 32 | 32 | 32 | 128 | 128 | 64 | 256 | 64
CC(C)(C)c1ccc(COC[C@H]2O[C@@H](O[C@@H]3[C@@H](OCc4ccc(C(C)(C)C)cc4)[C@H](N)C[C@H](N)[C@H]3O[C@H]3O[C@H](CN)[C@@H](OCc4ccc(C(C)(C)C)cc4)[C@H](OCc4ccc(C(C)(C)C)cc4)[C@H]3N)[C@H](OCc3ccc(C(C)(C)C)cc3)[C@@H]2O[C@H]2O[C@@H](CN)[C@@H](OCc3ccc(C(C)(C)C)cc3)[C@H](OCc3ccc(C(C)(C)C)cc3)[C@H]2N)cc1.O=C(O)C(F)(F)F | 128 | 128 | 64 | 64 | 256 | 128 | 128 | 128 | 256 | 128 | > 128 | > 128 | > 128
NC[C@H]1OC(O[C@H]2[C@H](OCc3ccccc3)[C@@H](O[C@H]3O[C@H](COCc4ccccc4)[C@@H](OCc4ccccc4)[C@H](N)[C@H]3OCc3ccccc3)[C@H](N)C[C@@H]2N)[C@H](OCc2ccccc2)[C@@H](OCc2ccccc2)[C@@H]1OCc1ccccc1.O=C(O)C(F)(F)F (stereo partly drawn) | 8 | 8 | 4 | 8 | 32 | 32 | 32 | 16 | > 64 | > 64 | > 64 | > 64 | > 64
COC[C@H]1O[C@H](O[C@@H]2[C@@H](OC)[C@H](OC3O[C@H](CN)[C@@H](OC)[C@H](OC)[C@H]3OC)[C@@H](N)C[C@H]2N)[C@H](OC)[C@@H](N)[C@@H]1OC.O=C(O)C(F)(F)F (stereo partly drawn) | > 256 | > 256 | 256 | > 256 | > 256 | > 256 | > 256 | > 256 | > 256 | > 256 | > 256 | > 256 | > 256
